# TAAR1 agonist – agonists of human TAAR1; Q96RJ0; CHO RD-HGA16 TAAR1, Fluo-8 calcium fluorescence; vehicle wells 0%, saturating PEA agonist 100%; activation, % at 3 µM; actives 0.99% (n = 360,000); AID 624467;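 active = activation above the mean activation of all test compounds in the run plus 3 SD, cut at about 38% in these data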
#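 System: CHO-derived RD-HGA16 cells with stable Gα16 and human TAAR1. Times: 17-24 h plating, Fluo-8 75 min 37 °C, 30 min RT. Measured by: calcium-sensitive Fluo-8 signal, excitation 470-495, emission 515-575 nm. Read-out basis: % activation relative to PEA EC100 response. Control set: DMSO and PEA EC100. Repeats: no replicates (n 1).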
# CHO parental Ca – counter-screen for OX1R antagonists: effect in parental CHO cells. actives 0.63% (n = 330,000). AID 463079. parental CHO-K1, ATP-induced calcium, Fluo-8 fluorescence. inhibition, % at 5.6 µM;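 active = inhibition above that plate's mean sample inhibition plus 3 SD, cut at about 26% in these data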;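 note: 0% = ATP-challenged DMSO wells and 100% = DMSO wells without ATP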
#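 Test system: untransfected parental CHO cell line. Compound: one dose, 5.6 µM nominal. Detection: intracellular calcium via Fluo-8 no-wash fluorescent dye. Measure: % inhibition. Benchmarks: ATP-challenged DMSO wells low, unchallenged DMSO wells high.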
# GPR7 antag – blocks human GPR7 receptor signaling | P48145 | inhibition, % at 4.4 µM | actives 1.1% (n = 290,000) | GPR7-expressing cells, fluorescence antagonist assay | AID 1861; in the data active = inhibition above about 16%, passing the limit was not always enough;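 note: cells stimulated with the agonist NPW; 0% = agonist with vehicle and 100% = vehicle without agonist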
# Target sequence (P48145 whole entry, looked up): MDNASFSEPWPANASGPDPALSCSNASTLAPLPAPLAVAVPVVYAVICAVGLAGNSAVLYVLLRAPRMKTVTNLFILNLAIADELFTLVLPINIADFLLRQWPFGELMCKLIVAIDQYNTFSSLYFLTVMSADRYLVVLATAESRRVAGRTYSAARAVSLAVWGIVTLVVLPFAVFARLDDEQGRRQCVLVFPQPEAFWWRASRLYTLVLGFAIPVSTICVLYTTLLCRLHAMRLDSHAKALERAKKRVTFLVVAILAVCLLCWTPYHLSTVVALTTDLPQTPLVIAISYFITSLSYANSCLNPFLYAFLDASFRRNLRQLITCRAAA
# OX1R antag-1 – antagonists of human orexin 1 receptor | O43613 | CHO/OX1R cells, Fluo-8 calcium fluorescence, orexin A | inhibition, % at 5 µM | actives 0.43% (n = 330,000) | AID 434989;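 active = inhibition above its plate's threshold, mean inhibition of all tested compounds on the plate plus 3 SD, cut at about 37% in these data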;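 note: 0% = orexin A challenge wells and 100% = SB-334867-A antagonist wells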
# OX1R antag-2 – antagonists of human orexin 1 receptor (OX1R) | AID 485270 | OX1R-expressing cells, FRET antagonist read-out | actives 1.8% (n = 330,000) | O43613 | inhibition, % at 6.6 µM; in the data active = inhibition mostly above about 38%, no sharp cut-off; inactive = mostly below about 40%;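 note: 0% = agonist challenge alone and 100% = reference antagonist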
# TAAR1 antag – antagonists of human TAAR1. CHO RD-HGA16 TAAR1, Fluo-8 calcium fluorescence, antagonist. inhibition, % at 3 µM. actives 1.5% (n = 360,000). AID 624466;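 active = inhibition above a per-plate cutoff, the mean inhibition of test compounds on that plate plus 3 SD, cut at about 49% in these data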;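 note: 0% = DMSO plus EC80 beta-PEA response and 100% = DMSO alone without agonist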
#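 Test system – hTAAR1-expressing CHO RD-HGA16 cells, Gα16-coupled · Also added – β-PEA at EC80 concentration, post-compound challenge · Compound – 3 µM, single point · Incubation – dye loading 75 min at 37 °C, then 30 min room temperature · Measured by – Fluo-8 intracellular calcium dye fluorescence, real-time kinetic reads · Benchmarks – vehicle and agonist controls · Replicates – singlicate, one well per test compound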
# OX1R HTRF confirm – confirmation of human orexin 1 receptor antagonists, HTRF format; shares compounds with OX1R antag-2; OX1R-expressing cells, HTRF antagonist assay; inhibition, % at 6.6 µM; actives 49% (n = 1,800); in the data active = inhibition above about 55%;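 note: CHO cells expressing OX1R stimulated with orexin A at about EC80; 0% = agonist challenge alone and 100% = reference antagonist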
# CHO-K1 HTRF – signal in parental CHO-K1 cells, OX1R antagonist counter-screen. shares compounds with OX1R antag-2. HTRF counterscreen. inhibition, % at 6.6 µM. actives 48% (n = 1,800). AID 493232; in the data active = inhibition above about 17%;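 note: 0% = agonist challenge with vehicle and 100% = vehicle alone without agonist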
# Numbers without * were called inactive; . = no result shown. Most compounds without a hit are left out; they make up all but 4.6% or so of the library.
SMILES,TAAR1 agonist,CHO parental Ca,GPR7 antag,OX1R antag-1,OX1R antag-2,TAAR1 antag,OX1R HTRF confirm,CHO-K1 HTRF
Cc1cc(C)n2nc(-c3ccccc3)cc2n1,1,-2,2,-11,26,0,.,.
O=C(Cc1cccs1)N[C@@H]1c2ccccc2CC[C@H]1OCc1ccccc1,-2,-1,.,11,6,-5,.,.
CCC(=O)OCCNc1cc(Sc2nccn2C)c2nonc2c1[N+](=O)[O-],-1,30,8,34,122*,24,63*,90*
COCCNC(=O)C(c1ccc(F)cc1)N(Cc1ccco1)C(=O)CCC(=O)Nc1ccccn1 (stereo not given),2,-15,-15,-11,40,-21,.,.
COC(=O)c1c(NC(=O)c2ccccc2)sc(C(N)=O)c1C,1,-1,-6,-2,95*,-3,32,-1
CN(C(=O)COC(=O)/C=C/c1cccc([N+](=O)[O-])c1)C1CCS(=O)(=O)C1 (stereo not given),1,-11,-11,-18,90*,-3,41,43*
N#Cc1cc([N+](=O)[O-])ccc1NC(=O)COC(=O)C1CC2CCCC(C1)C2=O (stereo not given),2,-3,.,-20,88*,-6,33,43*
COc1ccc(-c2csc(Nc3ncccc3C)n2)cc1OC,2,-23,-16,24,84*,-3,73*,11
COc1ccccc1CC1CC(=O)N(c2ccccc2)C1=O (stereo not given),-1,-17,-4,-1,13,-3,.,.
COCCNC(=O)/C(=C/c1ccccc1Cl)c1ccccc1,-2,-20,-9,-4,3,-4,.,.
Cc1ccc(OCCOCCN2CCN(C)CC2)c(C(C)(C)C)c1,5,-9,-6,2,9,-15,.,.
COc1ccc([C@@H]2[C@@H]3C(=O)N(C(C)(C)C)C(=O)[C@@H]3[C@]3(CC(C)C)C(=O)N(c4cccc(Br)c4)C(=O)N23)cc1,8,-38,-1,-56,6,-9,.,.
O=C(Nc1ccc(Cl)c(C(F)(F)F)c1)[C@@H]1CC=C[C@@H]2CCN(Cc3ccccc3)C(=O)[C@@H]21,1,-21,.,26,84*,6,85*,15
CC1CC1C(=O)OCC(=O)Nc1ccc(Cl)cn1 (stereo not given),0,-4,.,0,7,-4,.,.
CC(CCc1ccccc1)NC(=O)Cn1cccc1C(=O)c1ccccc1 (stereo not given),2,-15,-11,-40,28,-13,.,.
COc1ccc(NC(=O)C2Cc3c(-c4cccc(F)c4)ccnc3O2)cc1OC (stereo not given),4,.,.,.,.,36,.,.
COc1cccc(/C=C2/SC(=O)N(C)C2=O)c1OCc1ccc(C(=O)O)cc1,5,-11,-16,-6,102*,-8,32,35*
CC1CCN(C(=O)CN(C)S(=O)(=O)c2cccc3nsnc23)CC1,12,-12,0,-24,83*,-9,30,36*
CCc1ccc(C2CC3C(CN2S(=O)(=O)c2ccc(C)cc2)C(=O)CC(c2ccc(CC)cc2)N3S(=O)(=O)c2ccc(C)cc2)cc1 (stereo not given),0,.,.,.,.,-6,.,.
CCCCc1cc(-c2n[nH]c(=S)o2)c2ccccc2n1,2,-28,-2,-22,29,-12,.,.
Cc1ccc(C(=O)N/C(=C/c2ccc(-c3cccc([N+](=O)[O-])c3)o2)C(=O)NC(C)(C)C)cc1,3,-20,-3,3,85*,34,69*,14
O=C1CCCc2c1cc(C(=O)O)c(=O)n2-c1ccccc1,2,8,-3,-11,12,4,.,.
COc1ccc(CC(=O)OCC(=O)NC2CCCCCC2)cc1OC,1,.,.,.,.,-8,.,.
COCCCNC(=O)c1cc2c(=O)n3cccc(C)c3nc2n(C(C)C)c1=N,1,-4,-5,-19,81*,6,48,38*

# High-throughput results deposited in PubChem BioAssay by The Scripps Research Institute Molecular Screening Center.
